The whole screen tested about 2,500 compounds, of which about 460 (18%) were called active. Only a sample is shown. Unmarked numbers belong to inactive results.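 The calls were made as follows: active = mean activation above a cutoff of low control average plus 3 SD from the earlier screen (cut at about 12% in these data); inactive = the rest.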

This assay is described as follows: IANBD-channel fluorescence artefacts in buffer – biochemical, artefact control for cardiac RTF calcium sensitizer project, confirmation (AID 504382). To be noted: IANBD fluorescence interference counterscreen, EC20 Ca2+, at 7.2 µM, stronger effect = higher value, scaled: EC20 calcium 0, EC100 calcium 100. The method, boiled down: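 Technique: fluorescence, 480/540 nm / Medium: MOPS-based buffer with KCl, MgCl2, EGTA, NTA, DTT, pH 7.2 / Probe or stimulus: calcium at EC20 level, 0.472 mM final / Repeats: triplicate wells per compound / Times: 15 min compound exposure at 25 °C / Measure: compound fluorescence interference relative to control well signal range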
In the case of `CCCC[C@H]1COCCS(=O)(=O)N1Cc1ccc(F)cc1`, the fluorescence artifact activation is 0.08%.
As for `Cc1cc(/C=N/NC(N)=S)c(O)c(/C=N/NC(N)=S)c1`, the figure is 181% (active).
For the molecule `COc1cccc2c1C(=O)c1c(O)c3c(c(O)c1C2=O)CC(O)(C(C)=NNC(=O)c1ccc(Cl)c(Cl)c1)CC3OC1CC(N)C(O)C(C)O1` (centres undefined), the fluorescence artifact activation is 0.12%.
As for `N#Cc1cccc(NC(=O)CSc2ccc3c4c(cccc24)C(=O)c2ccccc2-3)c1`, the fluorescence artifact activation is 0.19%.
Consider `O=C(NN1C(=O)/C(=C/c2ccc(O)cc2)SC1=S)c1cccc(O)c1`, for which the fluorescence artifact activation is 0.01%.
As for `O=C1c2c(O)cc(O)cc2O[C@@]12c1c(cc(O)c3c1O[C@H](c1ccc(O)cc1)[C@@H](O)C3)O[C@@H]2c1ccc(O)cc1`, the figure is 0%; as for `Cc1ccc(NC(=O)CN(C)C(=O)COC(=O)COc2ccc(C#N)cc2)cc1`, 0.42%; as for `Fc1ccc(-c2nnc(-c3ccc(Cl)cc3Cl)o2)cc1`, 12.9% (active).
Turning to `COc1ncnc2c1N=C1CC(C)(C)CC(N)=C1S2`, the fluorescence artifact activation was 17.8% (active).
As for `CN1C(=O)c2cccc3c(N)ccc(c23)C1=O`, the figure is 0.17%.
As to `O=C(C1CCN(Cc2ccc(OCc3ccccc3)cc2)CC1)N1CCCC1`, the fluorescence artifact activation was 0.13%.
As for `Cc1ccc(NC(=O)COC(=O)/C=C/c2c(C)nn(-c3ccc(F)cc3)c2Cl)cc1F`, the figure is 0.01%; as for `CN(C)S(=O)(=O)c1ccc(C(=O)Oc2cc(=O)[nH]c3ccccc23)cc1`, 0.2%; as for `O=C(Nc1ccccc1F)C(=Cc1sc(N2CCOCC2)nc1-c1ccccc1)C(=O)Nc1ccccc1F`, 0.15%.
For `O=C(Nc1cccc(Cl)c1)c1cc(S(=O)(=O)NCCc2ccc(Cl)cc2)ccc1F`, the fluorescence artifact activation was 10.6%.
As for `Brc1ccc(-c2noc(-c3ccccn3)n2)o1`, the figure is 0.61%; as for `CC(=O)Nc1ccc(N2C(=O)c3cccc4c(O)ccc(c34)C2=O)cc1`, 0.2%.
As for `Cc1cccc(OCCNc2ccc(C(F)(F)F)cc2[N+](=O)[O-])c1`, the figure is 43.7% (active); as for `Cn1c(O)c(/C=N/NC(=O)c2cc3ccccc3cc2O)c2ccccc21`, 70% (active); as for `C/C(=N/NC(=O)c1cc(C)[nH]n1)c1ccco1`, 0.79%.
For the molecule `O=C(CN1C(=O)c2ccccc2C1=O)NCc1ccc(N2CCOCC2)cc1`, the fluorescence artifact activation is 1.1%.
With `CCN1C(=S)SC(=O)C1=C1C=C(C)N(Cc2ccco2)C(C)=C1`, the fluorescence artifact activation is 0.18%.
As for `COc1cccc(CNC(=O)CCS(=O)(=O)c2cc3c(cc2C)NC(=O)CO3)c1`, the figure is 0.09%; as for `CC1(C(=O)Nc2nnc(SCc3ccccc3)s2)Cc2ccccc2C(=O)O1` (centres undefined), 4.5%; as for `CC1=C/C(=C\C=C(C#N)C#N)N(C)c2ccccc21`, 0.3%.
For the molecule `COc1ccc(OC)c(NC(=S)Nc2ccccc2)c1`, the fluorescence artifact activation was -0.01%.
On to `Cn1c(=O)cc(N)n(Cc2ccccc2)c1=O`, for which the fluorescence artifact activation was 14.3% (active).
Regarding `CCCOc1ccc(C2C(C(=O)c3ccc(C)o3)=C(O)C(=O)N2CCCn2ccnc2)cc1` (centres undefined), the fluorescence artifact activation was 20.7% (active).
As for `COc1ccc(-c2cc(C(F)(F)F)c3c(N)c(C(=O)NCCSC)sc3n2)cc1`, the figure is 0.08%; as for `CCC(=O)N(C)CCc1cc2c(c(OC)c1/C=N/NC(=O)c1ccc(Br)cc1)OCO2`, 0.24%; as for `CCOC(=O)CSc1nc2c(c(=O)n(C)c(=O)n2C)n1Cc1ccccc1F`, 502% (active).
As for `O=C(C1=NN(c2ccccc2)C2C(=O)N(c3ccccc3Cl)C(=O)C12)c1ccccc1` (centres undefined), the figure is 1.06%; as for `C=CCOc1ccn(C)c(=O)n1`, 2.39%; as for `CN1/C(=C\C=C2/SC(=S)N(CC(=O)O)C2=O)C(C)(C)c2ccccc21`, 0.11%.
With `C=COc1ccc(N2C(=O)c3ccccc3OC2C)cc1` (centres undefined), the fluorescence artifact activation was 2.14%.
As for `CC(C)NC(=S)N/N=C/c1sc(N2CCCCC2)nc1-c1cccs1`, the figure is 0.18%.
As for `O=C(Nc1ccccc1)OC1CCC2CC1CCC2OC(=O)Nc1ccccc1` (centres undefined), the figure is -0.01%.
As for `COc1ccc(C(=O)NCC(=O)N2CCN(C(=O)c3ccco3)CC2)cc1OC`, the figure is 23.6% (active); as for `COC(=O)c1c(-c2ccc(OC)c(OC)c2)csc1N`, 0%.
Take `NS(=O)(=O)c1cccc(NC(=O)CCc2ccc(S(=O)(=O)N3CCOCC3)cc2)c1`: the fluorescence artifact activation is 31.3% (active).
With `CCCN(CCC)c1nc2c(C)cccn2c(=O)c1/C=C1/SC(=S)N(Cc2ccco2)C1=O`, the fluorescence artifact activation is 0.05%.
As for `CC(NC(=O)CN1CCC(C(N)=O)CC1)c1ccccc1` (centres undefined), the figure is -0.04%; as for `COC(=O)C1CSc2[nH]c(=O)sc2C1c1ccccc1` (centres undefined), 0.07%; as for `CSc1ccc(Cl)c(C(=O)NNC(=O)c2csc(N3CCOCC3)n2)c1`, 2.41%.
For the molecule `O=C1NC(c2cccc([N+](=O)[O-])c2)Oc2ccccc21` (centres undefined), the fluorescence artifact activation was -0.04%.
As for `COc1ccc(Nc2cc(C)nc3ccc(OC)cc23)cc1`, the figure is 0.01%; as for `COc1ccc(CCNc2cc(C)[nH]c(=O)c2)cc1OC`, 0.6%; as for `CCOP(=O)(OCC)/C(=N/OC(=O)c1ccc(OC)cc1)C(N)=O`, 0.15%.
As for `O=C1/C(=C/c2ccc(Br)cc2)Oc2cc(O)ccc21`, the figure is 17.9% (active).
Consider `COc1ccc(CCNC(=O)CN(C)S(=O)(=O)c2ccc3c(c2)CCC(=O)N3)cc1OC`, for which the fluorescence artifact activation is -0.01%.
As for `NC(=O)c1cc2ccc(O)cc2oc1=NCc1ccccc1`, the figure is 0.04%; as for `Cc1cc(NC(=O)/C(C#N)=C\c2ccc(-c3ccc(SC(F)F)cc3)o2)n(-c2ccccc2)n1`, 136% (active); as for `Cc1ccc(S(=O)(=O)c2c(N)n(Cc3ccco3)c3nc4ccccc4nc23)cc1`, 0.24%.
As for `COc1cc2c(cc1NC(=O)COC(=O)/C=C/c1ccc([N+](=O)[O-])cc1)oc1ccccc12`, the figure is 796% (active).
As for `CCOC(=O)C1=C(COC(=O)c2ccc3ccccc3c2O)NC(=O)NC1C` (centres undefined), the figure is 0.49%.
Turning to `N#C/C(=C/c1ccc(N2CCCCC2)o1)C(=O)Nc1ccc2ccccc2c1`, the fluorescence artifact activation is 52.8% (active).
As for `Cc1ccc(C2NC(=O)c3c(sc4c3CCN(C)C4)N2)o1` (centres undefined), the figure is 0.12%.
On to `CCN1C(=O)/C(=C/C=C2\N(CC)c3cc(S(=O)(=O)N(C)C)ccc3N2c2ccccc2)SC1=S`, for which the fluorescence artifact activation is 0.15%.
In the case of `CCOC(=O)/C(C#N)=C\c1ccc(N2CCN(C/C=C/c3ccccc3)CC2)cc1`, the fluorescence artifact activation was 0.17%.
As for `CC(C)(C)c1cc(NC(=O)c2cccc(S(=O)(=O)N3CCOCC3)c2)no1`, the figure is 7.6%.
As for `COc1ccc(OC)c(/C=C2\N=C(c3ccccc3)OC2=O)c1`, the figure is 8.78%.
As for `O=C(OCCN1C(=O)c2cccc3c(N4CCOCC4)ccc(c23)C1=O)c1ccccc1Cl`, the figure is 0.47%.
Consider `CN1C(=O)/C(=C\c2ccc(N(C)C)cc2)OC1=S`, for which the fluorescence artifact activation is 57.7% (active).
With `Cc1ccc(CNC(=O)c2cccc3c2C(=O)c2ccc(N4CCCCC4)cc2S3(=O)=O)cc1`, the fluorescence artifact activation was -0.01%.
As for `CCC1(O)C(=O)OCc2c1cc1n(c2=O)Cc2cc3cc(O)ccc3nc2-1` (centres undefined), the figure is 0.27%.
As for `CC1=NN(c2ccc(C)c(C)c2)C(=O)/C1=C/c1ccc2c(c1)n(C)c(=O)n2C`, the fluorescence artifact activation was 16.1% (active).
As for `CCN(C(=O)c1cc2ccccc2oc1=O)c1ccccc1`, the figure is 1.56%.
As for `CCC(=O)Nc1ccc2c(c1)nc(CCN1CCN(C)CC1)n2C`, the figure is 20.2% (active); as for `COc1cc(OC)c(C2N(c3ccc(Cl)c(Cl)c3)C(=O)C3CCCN32)cc1OC` (centres undefined), -0.1%.
As for `Cc1ccc(S(=O)(=O)NCCCCCC(=O)Nc2ccccc2C)cc1`, the fluorescence artifact activation was 8.11%.
Take `CCOc1c2ccc(C(=O)NCc3ccc(C)cc3)cc2nn1CCOC`: the fluorescence artifact activation is 0.08%.
As for `CCN1CCN(Cc2c(O)ccc3c2O/C(=C\c2ccccc2)C3=O)CC1`, the figure is 2.91%; as for `CCN(CC)S(=O)(=O)c1ccc2[nH]c(=O)[nH]c2c1`, 0.38%.
As for `COC(=O)N1c2ccccc2CCc2ccccc21`, the figure is 1.49%; as for `CN(C)c1ccc(/C=N/N(CCO)C2=NS(=O)(=O)c3ccccc32)cc1`, 0.26%.
As for `Oc1[nH]c2ccccc2c1N=Nc1ccccc1F`, the figure is -0.02%; as for `O=C(COC(=O)C1CCCCC1)Nc1ccc([N+](=O)[O-])cc1`, 28.8% (active).
`COc1ccc(OC)c2[nH]c(=O)c(CCNS(=O)(=O)c3ccc(Cl)cc3)cc12`: the fluorescence artifact activation is -0.04%.
As for `N=C1/C(=C\c2coc3ccccc3c2=O)C(=O)N=C2SC=CN12`, the figure is -0.01%.
`COc1ccccc1N1C(=O)c2cccc3c(N(C)CCO)ccc(c23)C1=O`: the fluorescence artifact activation was 0.41%.
With `CN1CCN(S(=O)(=O)c2cccc(C(=O)Oc3cccc(Br)c3)c2)CC1`, the fluorescence artifact activation is 0.74%.
As for `CN(C)c1ccc(/C=C/c2nc3ccccc3c(=O)[nH]2)cc1`, the figure is 0.27%.
As to `COc1ccc2[nH]c(C)c(CCN(Cc3cccs3)C(=S)Nc3ccc(F)cc3)c2c1`, the fluorescence artifact activation was 1.01%.
Turning to `C/C(=C\C=C(C#N)C#N)c1cc(C#N)c(N)o1`, the fluorescence artifact activation was 3.09%.
Turning to `Cn1c(-c2ccc(C=O)s2)nc2c3ccccc3c3ccccc3c21`, the fluorescence artifact activation is 5.75%.
As for `CC1=C(C#N)C(=O)OC(C)(C)C1`, the figure is 0.01%; as for `COc1ccc(/C=C2\Oc3cc(OCC(=O)N4CCC[C@H]4CO)ccc3C2=O)c(OC)c1`, 0.23%.
As for `Cc1ccc(SCC(=O)c2sc(-c3ccccc3)nc2C)cc1`, the figure is 10.1%; as for `CC(C)(CO)NCC#Cc1ccccc1`, -0.01%; as for `O=C1/C(=C\c2c(NCCOCCO)nc3ccccn3c2=O)SC(=S)N1Cc1ccco1`, 31.6% (active).
For the molecule `Nc1nnnn1/N=C/c1cc(Cl)cc(Cl)c1O`, the fluorescence artifact activation is 0.11%.
As to `Nc1ccc2c(O)cc(S(=O)(=O)O)cc2c1`, the fluorescence artifact activation is 0.19%.
Regarding `Cc1ccc(NC(=O)/C(C#N)=C/c2ccc(C)s2)c(C)c1`, the fluorescence artifact activation was 0.06%.
Take `Cc1nc2oc(C(=O)c3ccccc3)c(N)c2c2c1COC(C)(C)C2`: the fluorescence artifact activation is 233% (active).

These data come from PubChem BioAssay AID504382 (The Scripps Research Institute Molecular Screening Center, 2011).
